The values below come from ChEMBL document CHEMBL4359867, “Design, synthesis and biological evaluation of novel 4-anilinoquinazoline derivatives as hypoxia-selective EGFR and VEGFR-2 dual inhibitors” (Eur J Med Chem, 2019).

Structures are written as SMILES. Calls of active or inactive are those of the source. The rule behind the calls is not given here.

As usually defined, the IC50 is the midpoint of a concentration-inhibition curve. A high value points to weaker potency. By inhibition is commonly meant how much of the control response was suppressed.

Chain of Epidermal growth factor receptor (P00533 whole entry, the tested form may be a part): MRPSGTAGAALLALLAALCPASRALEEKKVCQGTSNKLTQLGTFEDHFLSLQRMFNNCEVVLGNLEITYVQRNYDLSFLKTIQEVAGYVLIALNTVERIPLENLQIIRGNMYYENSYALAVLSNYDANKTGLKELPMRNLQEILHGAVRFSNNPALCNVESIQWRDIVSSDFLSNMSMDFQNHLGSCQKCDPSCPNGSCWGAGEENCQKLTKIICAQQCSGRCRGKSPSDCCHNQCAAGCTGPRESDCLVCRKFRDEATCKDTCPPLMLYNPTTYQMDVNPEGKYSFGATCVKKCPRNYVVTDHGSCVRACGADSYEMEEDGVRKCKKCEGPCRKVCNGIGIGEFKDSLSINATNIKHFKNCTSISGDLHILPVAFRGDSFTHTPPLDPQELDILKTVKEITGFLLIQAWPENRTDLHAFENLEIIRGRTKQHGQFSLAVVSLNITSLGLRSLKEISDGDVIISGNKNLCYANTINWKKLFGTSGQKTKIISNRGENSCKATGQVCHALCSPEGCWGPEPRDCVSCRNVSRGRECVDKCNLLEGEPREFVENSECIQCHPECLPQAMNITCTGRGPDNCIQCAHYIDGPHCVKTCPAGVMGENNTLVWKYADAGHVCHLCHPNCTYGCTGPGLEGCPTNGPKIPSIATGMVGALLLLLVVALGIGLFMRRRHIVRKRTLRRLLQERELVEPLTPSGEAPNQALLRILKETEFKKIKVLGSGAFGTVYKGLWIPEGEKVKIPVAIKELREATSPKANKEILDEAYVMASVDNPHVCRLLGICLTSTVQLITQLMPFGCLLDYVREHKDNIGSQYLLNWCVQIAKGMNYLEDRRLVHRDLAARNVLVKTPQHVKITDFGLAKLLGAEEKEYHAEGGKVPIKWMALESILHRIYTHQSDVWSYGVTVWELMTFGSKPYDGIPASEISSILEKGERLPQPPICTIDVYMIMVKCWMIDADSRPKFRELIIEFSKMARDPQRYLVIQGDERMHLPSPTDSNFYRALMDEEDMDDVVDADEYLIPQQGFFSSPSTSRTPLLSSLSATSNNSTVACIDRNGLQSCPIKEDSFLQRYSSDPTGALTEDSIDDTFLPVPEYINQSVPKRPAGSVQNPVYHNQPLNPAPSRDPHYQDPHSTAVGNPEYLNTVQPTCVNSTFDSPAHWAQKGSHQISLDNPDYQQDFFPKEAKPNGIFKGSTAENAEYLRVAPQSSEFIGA
Chain of Vascular endothelial growth factor receptor 2 (P35968 whole entry, the tested form may be a part): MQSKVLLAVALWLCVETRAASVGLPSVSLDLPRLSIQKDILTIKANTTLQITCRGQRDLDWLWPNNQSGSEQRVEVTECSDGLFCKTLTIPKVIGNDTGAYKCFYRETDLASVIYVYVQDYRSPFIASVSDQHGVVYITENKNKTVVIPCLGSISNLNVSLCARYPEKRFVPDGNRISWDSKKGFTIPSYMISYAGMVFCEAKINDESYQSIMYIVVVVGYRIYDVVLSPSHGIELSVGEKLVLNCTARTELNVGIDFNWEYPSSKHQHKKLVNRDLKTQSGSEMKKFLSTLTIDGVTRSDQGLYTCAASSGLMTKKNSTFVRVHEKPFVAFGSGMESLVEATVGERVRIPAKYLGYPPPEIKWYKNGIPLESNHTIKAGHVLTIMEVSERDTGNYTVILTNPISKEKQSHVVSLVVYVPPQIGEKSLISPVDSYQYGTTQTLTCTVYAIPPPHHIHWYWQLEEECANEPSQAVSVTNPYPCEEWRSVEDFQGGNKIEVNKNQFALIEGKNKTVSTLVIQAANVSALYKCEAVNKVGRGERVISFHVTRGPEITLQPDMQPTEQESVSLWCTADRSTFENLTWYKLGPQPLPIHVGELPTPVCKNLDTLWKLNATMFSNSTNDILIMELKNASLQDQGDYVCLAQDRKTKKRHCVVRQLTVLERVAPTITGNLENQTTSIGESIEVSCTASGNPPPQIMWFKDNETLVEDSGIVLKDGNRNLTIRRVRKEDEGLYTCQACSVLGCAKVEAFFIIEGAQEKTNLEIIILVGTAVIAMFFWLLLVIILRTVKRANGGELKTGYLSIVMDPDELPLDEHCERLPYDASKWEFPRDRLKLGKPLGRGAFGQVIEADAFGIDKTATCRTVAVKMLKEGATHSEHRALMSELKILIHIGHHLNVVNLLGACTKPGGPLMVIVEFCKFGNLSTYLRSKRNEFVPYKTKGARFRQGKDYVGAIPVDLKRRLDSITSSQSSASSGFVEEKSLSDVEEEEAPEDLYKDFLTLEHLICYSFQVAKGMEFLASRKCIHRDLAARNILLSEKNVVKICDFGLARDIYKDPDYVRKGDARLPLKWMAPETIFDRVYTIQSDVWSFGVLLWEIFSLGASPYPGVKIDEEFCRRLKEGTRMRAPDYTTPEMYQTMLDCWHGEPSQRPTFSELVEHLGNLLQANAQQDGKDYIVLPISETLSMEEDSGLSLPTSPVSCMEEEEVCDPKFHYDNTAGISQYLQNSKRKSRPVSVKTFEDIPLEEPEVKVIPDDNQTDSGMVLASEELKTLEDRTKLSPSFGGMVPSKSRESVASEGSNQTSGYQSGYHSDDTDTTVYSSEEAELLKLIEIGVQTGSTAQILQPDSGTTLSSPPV

The first series concerns the target Vascular endothelial growth factor receptor 2 (Homo sapiens, UniProt P35968). The series can be described thus: Inhibition of N-terminal GST-tagged human VEGFR2 cytoplasmic domain (790 to 1356 residues) expressed in baculovirus expression system using FAM-22 peptide as substrate incubated for 10 mins followed by substrate addition by caliper method.
Conditions: not given
In short, it runs like this: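 Compounds (DMSO stocks 40 μM–0.2 nM, ten levels) tested in duplicate. Enzyme preincubated with compound 10 min at room temperature, then FAM-P22 peptide/ATP added and incubated at 28 °C. Stopped with EDTA-containing buffer. IC50 obtained by four-parameter Hill fit; staurosporine as reference.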
`COc1cc2c(Nc3ccc(F)cc3Cl)ncnc2cc1OCCNC(=O)Cn1cnc([N+](=O)[O-])n1`: the midpoint of inhibition, the IC50, lay at 517 nM.

As for `COc1cc2c(Nc3ccc(C)c(Br)c3)ncnc2cc1OCCNC(=O)Cn1cnc([N+](=O)[O-])n1`, the concentration for half-maximal inhibition (IC50) came to 184 nM.

For `COc1cc2c(Nc3cccc(F)c3)ncnc2cc1OCCOCCNC(=O)Cn1cnc([N+](=O)[O-])n1`, the half-inhibitory concentration (IC50) came to 1200 nM.

`COc1cc2c(Nc3ccc(F)c(F)c3)ncnc2cc1OCCOCCOCCNC(=O)Cn1cnc([N+](=O)[O-])n1` registered an IC50 of 1880 nM.

The compound `COc1cc2c(Nc3ccc(C)c(Br)c3)ncnc2cc1OCCOCCNC(=O)Cn1cnc([N+](=O)[O-])n1` yielded a 50% inhibitory concentration (IC50) of 407 nM.

`COc1cc2c(Nc3ccc(F)cc3Cl)ncnc2cc1OCCOCCNC(=O)Cn1cnc([N+](=O)[O-])n1` showed an IC50 of 4080 nM.

On to `COc1cc2c(Nc3ccc(F)c(F)c3)ncnc2cc1OCCOCCNC(=O)Cn1cnc([N+](=O)[O-])n1`, for which the IC50 was determined as 1100 nM.

Another series addresses Epidermal growth factor receptor (Homo sapiens, UniProt P00533). The series can be described thus: Inhibition of N-terminal GST-tagged human EGFR cytoplasmic domain (669 to 1210 residues) expressed in baculovirus expression system using FAM-22 peptide as substrate incubated for 10 mins followed by substrate addition by caliper method.
Conditions: not given
With `COc1cc2c(Nc3ccc(F)cc3Cl)ncnc2cc1OCCNC(=O)Cn1cnc([N+](=O)[O-])n1`, the IC50 was 48.1 nM.

`COc1cc2c(Nc3ccc(C)c(Br)c3)ncnc2cc1OCCNC(=O)Cn1cnc([N+](=O)[O-])n1` had a half-inhibitory concentration (IC50) of 18.5 nM.

`COc1cc2c(Nc3cccc(F)c3)ncnc2cc1OCCOCCNC(=O)Cn1cnc([N+](=O)[O-])n1` came in with an IC50 of 3.11 nM.

In the case of `COc1cc2c(Nc3ccc(F)c(F)c3)ncnc2cc1OCCOCCOCCNC(=O)Cn1cnc([N+](=O)[O-])n1`, half-maximal inhibition (IC50) was put at 20 nM.

As for `COc1cc2c(Nc3ccc(C)c(Br)c3)ncnc2cc1OCCOCCNC(=O)Cn1cnc([N+](=O)[O-])n1`, the midpoint of inhibition, the IC50, lay at 0.37 nM.

With `COc1cc2c(Nc3ccc(F)cc3Cl)ncnc2cc1OCCOCCNC(=O)Cn1cnc([N+](=O)[O-])n1`, the IC50 came to 20.8 nM.

On to `COc1cc2c(Nc3ccc(F)c(F)c3)ncnc2cc1OCCOCCNC(=O)Cn1cnc([N+](=O)[O-])n1`, for which the IC50 worked out at 3.7 nM.

System in another series: not listed separately
The series can be described thus: Cytotoxicity against human A549 cells assessed as inhibition of cell growth at 0.5 uM after 48 hrs under normoxic condition by CCk-8 assay relative to control. The format is cell-based.
Conditions: not given
In short, it runs like this:
(§1)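 RPMI-1640 with 10% fetal calf serum. Compounds dissolved in DMSO. Hypoxia produced chemically with cobalt(II) chloride; normoxic wells received no CoCl2. Viability read by CCK-8 (WST-8) at 450 nm, and inhibition ratio calculated against untreated control.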
Consider `COc1cc2c(Nc3ccc(C)c(Br)c3)ncnc2cc1OCCOCCNC(=O)Cn1cnc([N+](=O)[O-])n1`, for which the inhibition at 48 h, 0.5 µM was 5.48%.

For the compound `COc1cc2c(Nc3ccc(F)cc3Cl)ncnc2cc1OCCOCCNC(=O)Cn1cnc([N+](=O)[O-])n1`, the inhibition at 48 h, 0.5 µM worked out at 10.3%.

System in another series: not listed separately
The series can be described thus: Cytotoxicity against human NCI-H446 cells assessed as inhibition of cell growth at 0.5 uM after 48 hrs under normoxic condition by CCk-8 assay relative to control.
Conditions: not given
The format is cell-based. In short, it runs like this:
as §1
`COc1cc2c(Nc3ccc(C)c(Br)c3)ncnc2cc1OCCOCCNC(=O)Cn1cnc([N+](=O)[O-])n1`: the inhibition at 48 h, 0.5 µM was found to be 18.6%.

Turning to `COc1cc2c(Nc3ccc(F)cc3Cl)ncnc2cc1OCCOCCNC(=O)Cn1cnc([N+](=O)[O-])n1`, the inhibition at 48 h, 0.5 µM worked out at 13.9%.

In the next series the test system is A549. Put plainly: Antiproliferative activity against human A549 cells assessed as inhibition of cell growth at 0.5 uM after 48 hrs under hypoxic condition (200 uM CoCl2) by CCk-8 assay relative to control (reference value: 59.94%). The format is functional.
Conditions: not given
The essentials:
as §1
Consider `COc1cc2/c(=N/c3ccc(Br)cc3F)nc[nH]c2cc1OCC1CCN(C)CC1` [VANDETANIB], for which the “inhibition (INH)” value amounted to 67.26%.

As to `COc1cc2c(Nc3ccc(C)c(Br)c3)ncnc2cc1OCCOCCNC(=O)Cn1cnc([N+](=O)[O-])n1`, the “inhibition (INH)” value came out at 65.39%.

`COc1cc2c(Nc3ccc(F)cc3Cl)ncnc2cc1OCCOCCNC(=O)Cn1cnc([N+](=O)[O-])n1`: the “inhibition (INH)” value worked out at 69.01%.

Another series concerns NCI-H446. The series can be described thus: Antiproliferative activity against human NCI-H446 cells assessed as inhibition of cell growth at 0.5 uM after 48 hrs under hypoxic condition (200 uM CoCl2) by CCk-8 assay relative to control (reference value: 65.84%). Format: functional.
Conditions: not given
The essentials: as §1
Turning to `COc1cc2/c(=N/c3ccc(Br)cc3F)nc[nH]c2cc1OCC1CCN(C)CC1` [VANDETANIB], the “inhibition (INH)” value came out at 77.67%.

As to `COc1cc2c(Nc3ccc(C)c(Br)c3)ncnc2cc1OCCOCCNC(=O)Cn1cnc([N+](=O)[O-])n1`, the “inhibition (INH)” value was 77.71%.

`COc1cc2c(Nc3ccc(F)cc3Cl)ncnc2cc1OCCOCCNC(=O)Cn1cnc([N+](=O)[O-])n1`: the “inhibition (INH)” value was 80.31%.

The test system of the next series is A549. The series can be described thus: Antiproliferative activity against human A549 cells assessed as inhibition of cell growth at 0.5 uM in hypoxia condition (200 uM CoCl2) and under irradiation at 8 Gy for 24 hrs and measured after 24 hrs by CCK8 assay (reference value: 64.135%). The format is functional.
Conditions: not given
(Tetrazolium assays rely on reduction of a dye to a coloured formazan, in cell work by metabolically active cells.)
Turning to `COc1cc2/c(=N/c3ccc(Br)cc3F)nc[nH]c2cc1OCC1CCN(C)CC1` [VANDETANIB], the “inhibition (INH)” value is listed as 81.44%.

As for `COc1cc2c(Nc3ccc(C)c(Br)c3)ncnc2cc1OCCOCCNC(=O)Cn1cnc([N+](=O)[O-])n1`, the “inhibition (INH)” value came out at 69.18%.

As for `COc1cc2c(Nc3ccc(F)cc3Cl)ncnc2cc1OCCOCCNC(=O)Cn1cnc([N+](=O)[O-])n1`, the “inhibition (INH)” value is 77.88%.

A further series deals with NCI-H446. The series can be described thus: Antiproliferative activity against human NCI-H446 cells assessed as inhibition of cell growth at 0.5 uM in hypoxia condition (200 uM CoCl2) and under irradiation at 8 Gy for 24 hrs and measured after 24 hrs by CCK8 assay (reference value: 68.77%). The format is functional.
Conditions: not given
As for `COc1cc2/c(=N/c3ccc(Br)cc3F)nc[nH]c2cc1OCC1CCN(C)CC1` [VANDETANIB], the “inhibition (INH)” value is reported as 82.02%.

Regarding `COc1cc2c(Nc3ccc(C)c(Br)c3)ncnc2cc1OCCOCCNC(=O)Cn1cnc([N+](=O)[O-])n1`, the “inhibition (INH)” value worked out at 80.1%.

Turning to `COc1cc2c(Nc3ccc(F)cc3Cl)ncnc2cc1OCCOCCNC(=O)Cn1cnc([N+](=O)[O-])n1`, the “inhibition (INH)” value is listed as 83.35%.

A further series relates to A549. The series can be described thus: Antiproliferative activity against human A549 cells assessed as hypoxic sensitive enhancement ratio in presence of CoCl2. The format is functional.
Conditions: not given
Consider `COc1cc2c(Nc3ccc(C)c(Br)c3)ncnc2cc1OCCOCCNC(=O)Cn1cnc([N+](=O)[O-])n1`, for which the Ratio is recorded as 1.15.

For `COc1cc2c(Nc3ccc(F)cc3Cl)ncnc2cc1OCCOCCNC(=O)Cn1cnc([N+](=O)[O-])n1`, the Ratio came to 1.17.

The test system of another series is A549. Put plainly: Antiproliferative activity against human A549 cells assessed as hypoxic sensitive enhancement ratio in presence of Cocl2 under irradiation. The format is functional.
Conditions: not given
Turning to `COc1cc2c(Nc3ccc(C)c(Br)c3)ncnc2cc1OCCOCCNC(=O)Cn1cnc([N+](=O)[O-])n1`, the Ratio is 0.8.

Consider `COc1cc2c(Nc3ccc(F)cc3Cl)ncnc2cc1OCCOCCNC(=O)Cn1cnc([N+](=O)[O-])n1`, for which the Ratio worked out at 0.89.

A further series relates to A549. The series can be described thus: Antitumour activity against human A549 cells xenografted in Balb/c mouse assessed as tumour growth inhibition at 10 mg/kg, po administered daily and mesured at day 17 relative to control. The format is functional. The note with it: 408 h, read-out: TGI. The essentials:
(§2)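 Male BALB/c-nu mice, 1 × 10^7 A549 cells implanted sc in the flank. Dosing began seven days after implantation: 10 mg/kg oral, daily for 17 days, 5 mice per group, with a vehicle control group. Tumour size measured daily by caliper, with body weight and clinical signs also recorded daily. TGI calculated from volume changes relative to starting volumes versus control.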
As for `COc1cc2/c(=N/c3ccc(Br)cc3F)nc[nH]c2cc1OCC1CCN(C)CC1` [VANDETANIB], the inhibition in vivo at 10 mg/kg worked out at 62.1%.

Another series concerns A549. The series can be described thus: Antitumour activity against human A549 cells xenografted in Balb/c mouse assessed as increase in tumour volume at 10 mg/kg, po administered daily and mesured after 7 days. Format: functional, organism-based.
Conditions: not given
The essentials:
as §2
On the technique in general: A xenograft is tissue or cells of one species grown in another, often human tumour cells in immunodeficient mice.
Turning to `COc1cc2/c(=N/c3ccc(Br)cc3F)nc[nH]c2cc1OCC1CCN(C)CC1` [VANDETANIB], the outcome was Active.

Another series concerns NCI-H446. Put plainly: Antiproliferative activity against human NCI-H446 cells assessed as hypoxic sensitive enhancement ratio in presence of CoCl2. The format is functional.
Conditions: not given
Regarding `COc1cc2c(Nc3ccc(C)c(Br)c3)ncnc2cc1OCCOCCNC(=O)Cn1cnc([N+](=O)[O-])n1`, the Ratio came to 1.08.

Take `COc1cc2c(Nc3ccc(F)cc3Cl)ncnc2cc1OCCOCCNC(=O)Cn1cnc([N+](=O)[O-])n1`: the Ratio turned out to be 1.14.

The subject of another series is NCI-H446. The series can be described thus: Antiproliferative activity against human NCI-H446 cells assessed as hypoxic sensitive enhancement ratio in presence of Cocl2 under irradiation. Format: functional.
Conditions: not given
For `COc1cc2c(Nc3ccc(C)c(Br)c3)ncnc2cc1OCCOCCNC(=O)Cn1cnc([N+](=O)[O-])n1`, the Ratio is given as 0.86.

`COc1cc2c(Nc3ccc(F)cc3Cl)ncnc2cc1OCCOCCNC(=O)Cn1cnc([N+](=O)[O-])n1`: the Ratio is 0.89.
